Experimental data as given in ChEMBL document CHEMBL1152161, “A facile synthesis, antibacterial, and antitubercular studies of some piperidin-4-one and tetrahydropyridine derivatives” (2008).
≈ marks a conversion by molar mass, not a printed value. Calls of active or inactive are those of the source. No cut-off for these calls is given here.

Experiments:
[1] = tested on: Moraxella catarrhalis; assay: Antibacterial activity against Moraxella catarrhalis at 128 ug/mL by broth micro dilution method; assay type: functional, organism-based
[2] = tested on: Staphylococcus aureus; assay: Antibacterial activity against methicillin-resistant Staphylococcus aureus at 128 ug/mL by broth micro dilution method; assay type: functional, organism-based
How it was run: (§1)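 MIC90 was determined by broth microdilution following NCCLS methods. Linezolid and trovafloxacin were run as positive controls, with DMSO as the negative control. Compounds were tested up to a top concentration of 128.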

[3] = tested on: Escherichia coli; assay: Antibacterial activity against Escherichia coli LCB0012 at 128 ug/mL by broth micro dilution method; assay type: functional, organism-based
[4] = tested on: Enterococcus faecium; assay: Antibacterial activity against Enterococcus faecium at 128 ug/mL by broth micro dilution method; assay type: functional, organism-based
[5] = tested on: Escherichia coli; assay: Antibacterial activity against Escherichia coli LCB0010 at 128 ug/mL by broth micro dilution method; assay type: functional, organism-based
[6] = tested on: Staphylococcus aureus; assay: Antibacterial activity against Staphylococcus aureus by broth micro dilution method; assay type: functional
How it was run: (§2)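 MIC90 was found by broth microdilution following NCCLS methods. Compounds were tested up to a top concentration of […]. Linezolid and trovafloxacin served as positive controls and DMSO as the negative control.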

[7] = tested on: Staphylococcus epidermidis; assay: Antibacterial activity against methicillin-resistant Staphylococcus epidermidis by broth micro dilution method; assay type: functional; how it was run: as §1
[8] = tested on: Enterococcus faecium; assay: Antibacterial activity against vancomycin-resistant Enterococcus faecium at 128 ug/mL by broth micro dilution method; assay type: functional, organism-based; how it was run: as §1
[9] = tested on: Staphylococcus epidermidis; assay: Antibacterial activity against Staphylococcus epidermidis at 128 ug/mL by broth micro dilution method; assay type: functional, organism-based
[10] = tested on: Klebsiella pneumoniae; assay: Antibacterial activity against Klebsiella pneumoniae at 128 ug/mL by broth micro dilution method; assay type: functional, organism-based
[11] = tested on: Pseudomonas aeruginosa; assay: Antibacterial activity against Pseudomonas aeruginosa at 128 ug/mL by broth micro dilution method; assay type: functional, organism-based
[12] = tested on: Enterococcus faecalis; assay: Antibacterial activity against Enterococcus faecalis at 128 ug/mL by broth micro dilution method; assay type: functional, organism-based
[13] = tested on: Escherichia coli; assay: Antibacterial activity against Escherichia coli LCB0011 at 128 ug/mL by broth micro dilution method; assay type: functional, organism-based
[14] = tested on: Enterococcus faecalis; assay: Antibacterial activity against vancomycin-resistant Enterococcus faecalis at 128 ug/mL by broth micro dilution method; assay type: functional, organism-based; how it was run: as §1
[15] = tested on: Enterococcus faecalis; assay: Antibacterial activity against vancomycin and linezolid-resistant Enterococcus faecalis at 128 ug/mL by broth micro dilution method; assay type: functional, organism-based; how it was run: as §1
[16] = tested on: Haemophilus influenzae; assay: Antibacterial activity against Haemophilus influenzae at 128 ug/mL by broth micro dilution method; assay type: functional, organism-based
[17] = tested on: Enterococcus faecium; assay: Antibacterial activity against vancomycin-resistant Enterococcus faecium by broth micro dilution method; assay type: functional; conditions: for MIC90: Enterococcus faecium; how it was run: as §1
[18] = tested on: Enterococcus faecalis; assay: Antibacterial activity against Enterococcus faecalis by broth micro dilution method; assay type: functional; how it was run: as §2
[19] = tested on: Staphylococcus aureus; assay: Antibacterial activity against methicillin-resistant Staphylococcus aureus by broth micro dilution method; assay type: functional; how it was run: as §1
[20] = tested on: Escherichia coli; assay: Antibacterial activity against Escherichia coli LCB0012 by broth micro dilution method; assay type: functional; how it was run: as §2
[21] = tested on: Haemophilus influenzae; assay: Antibacterial activity against Haemophilus influenzae by broth micro dilution method; assay type: functional; how it was run: as §2
[22] = tested on: Moraxella catarrhalis; assay: Antibacterial activity against Moraxella catarrhalis by broth micro dilution method; assay type: functional; how it was run: as §2
[23] = tested on: Enterococcus faecalis; assay: Antibacterial activity against vancomycin and linezolid-resistant Enterococcus faecalis by broth micro dilution method; assay type: functional; how it was run: as §1
[24] = tested on: Enterococcus faecalis; assay: Antibacterial activity against vancomycin-resistant Enterococcus faecalis by broth micro dilution method; assay type: functional; how it was run: as §1
[25] = tested on: Escherichia coli; assay: Antibacterial activity against Escherichia coli LCB0011 by broth micro dilution method; assay type: functional; how it was run: as §2
[26] = tested on: Staphylococcus epidermidis; assay: Antibacterial activity against Staphylococcus epidermidis by broth micro dilution method; assay type: functional; how it was run: as §1
[27] = tested on: Enterococcus faecium; assay: Antibacterial activity against Enterococcus faecium by broth micro dilution method; assay type: functional; how it was run: as §2
[28] = tested on: Staphylococcus epidermidis; assay: Antibacterial activity against methicillin-resistant Staphylococcus epidermidis at 128 ug/mL by broth micro dilution method; assay type: functional, organism-based; how it was run: as §1
[29] = tested on: Staphylococcus aureus; assay: Antibacterial activity against Staphylococcus aureus at 128 ug/mL by broth micro dilution method; assay type: functional, organism-based
[30] = tested on: Mycobacterium tuberculosis; assay: Antitubercular potency, ratio of Rifampicin MIC to drug MIC against Mycobacterium tuberculosis H37Rv ATCC 27294; assay type: functional
[31] = tested on: Mycobacterium tuberculosis; assay: Antitubercular activity against Mycobacterium tuberculosis H37Rv ATCC 27294 by radiometric respiratory technique; assay type: functional
[32] = tested on: Mycobacterium tuberculosis; assay: Antitubercular potency, ratio of Isoniazid MIC to drug MIC against Mycobacterium tuberculosis H37Rv ATCC 27294; assay type: functional

Row | SMILES | Activity [1] | Activity [2] | Activity [3] | Activity [4] | Activity [5] | MIC90 [6] | Activity [9] | Activity [10] | Activity [11] | Activity [12] | Activity [13] | Activity [14] | Activity [15] | Activity [16] | MIC90 [17] | MIC90 [18] | MIC90 [19] | MIC90 [20] | Activity [28] | MIC [31] | other results
1 | CC1C(=O)C(C)C(c2ccccc2Cl)N(C(=O)Cn2cnc3ccccc32)C1c1ccccc1Cl (centres undefined) | inactive | inactive | inactive | inactive | inactive | 64 µg/mL (≈ 126 µM) | inactive | inactive | inactive | inactive | inactive | inactive | inactive | inactive |  |  |  |  |  |  | MIC90 [7]: 128 µg/mL (≈ 253 µM); Activity [8]: inactive
2 | CC(=O)NC[C@H]1CN(c2ccc(N3CCOCC3)c(F)c2)C(=O)O1 [LINEZOLID] |  |  |  |  | inactive | 1 µg/mL (≈ 2.96 µM) |  | inactive | inactive |  |  |  |  |  | 2 µg/mL (≈ 5.93 µM) | 2 µg/mL (≈ 5.93 µM) | 2 µg/mL (≈ 5.93 µM) | 64 µg/mL (≈ 190 µM) |  |  | MIC90 [21]: 16 µg/mL (≈ 47.4 µM); MIC90 [22]: 8 µg/mL (≈ 23.7 µM); MIC90 [23]: 64 µg/mL (≈ 190 µM); MIC90 [7]: 2 µg/mL (≈ 5.93 µM); MIC90 [24]: 2 µg/mL (≈ 5.93 µM); MIC90 [25]: 16 µg/mL (≈ 47.4 µM); MIC90 [26]: 1 µg/mL (≈ 2.96 µM); MIC90 [27]: 2 µg/mL (≈ 5.93 µM)
3 | COc1ccc(C2CC(=O)C(C)C(c3ccc(OC)cc3)N2C(=O)Cn2cnc3ccccc32)cc1 (centres undefined) | inactive | inactive |  | inactive | inactive |  | inactive | inactive | inactive | inactive | inactive | inactive | inactive | inactive | 128 µg/mL (≈ 265 µM) |  |  | 128 µg/mL (≈ 265 µM) | inactive |  | Activity [29]: inactive
4 | C=Cc1ccc(S(=O)(=O)OC2=C(C(=O)OCC)C(c3ccccc3)N(C(=O)CCl)C(c3ccccc3)C2)cc1 (centres undefined) | inactive | inactive |  | inactive | inactive |  | inactive | inactive | inactive | inactive |  | inactive | inactive |  |  |  |  | 128 µg/mL (≈ 226 µM) | inactive |  | Activity [29]: inactive; MIC90 [21]: 128 µg/mL (≈ 226 µM); Activity [8]: inactive; MIC90 [25]: 128 µg/mL (≈ 226 µM)
5 | COc1ccc(C2C(C)C(=O)C(C)C(c3ccc(OC)cc3)N2C(=O)Cn2cnc3ccccc32)cc1 (centres undefined) |  |  |  | inactive | inactive | 16 µg/mL (≈ 32.2 µM) | inactive | inactive | inactive |  | inactive | inactive | inactive | inactive | 16 µg/mL (≈ 32.2 µM) | 64 µg/mL (≈ 129 µM) | 128 µg/mL (≈ 257 µM) | 128 µg/mL (≈ 257 µM) | inactive | 64 µg/mL (≈ 129 µM) | Ratio [30]: 50; MIC90 [22]: 16 µg/mL (≈ 32.2 µM); Ratio [32]: 0.39
6 | CCOC(=O)C1=C(OS(=O)(=O)c2cccs2)CC(c2ccccc2)N(C(=O)CCl)C1c1ccccc1 (centres undefined) |  |  | inactive | inactive | inactive | 32 µg/mL (≈ 58.6 µM) |  | inactive | inactive | inactive |  | inactive | inactive | inactive |  |  | 64 µg/mL (≈ 117 µM) |  |  | 32 µg/mL (≈ 58.6 µM) | Ratio [30]: 100; Activity [17]: 32 µg/mL; MIC90 [22]: 32 µg/mL (≈ 58.6 µM); MIC90 [7]: 128 µg/mL (≈ 234 µM); MIC90 [25]: 128 µg/mL (≈ 234 µM); MIC90 [26]: 64 µg/mL (≈ 117 µM); Ratio [32]: 0.78
7 | COc1ccccc1C1C(C)C(=O)C(C)C(c2ccccc2OC)N1C(=O)Cn1cnc2ccccc21 (centres undefined) | inactive | inactive | inactive | inactive | inactive | 32 µg/mL (≈ 64.3 µM) | inactive | inactive | inactive |  | inactive | inactive | inactive | inactive | 16 µg/mL (≈ 32.2 µM) | 64 µg/mL (≈ 129 µM) |  |  | inactive | 128 µg/mL (≈ 257 µM) | Ratio [30]: 25; Ratio [32]: 0.19
8 | NNC(=O)c1ccncc1 [ISONIAZID] |  |  |  |  |  |  |  |  |  |  |  |  |  |  |  |  |  |  |  | 0.25 µg/mL (≈ 1.82 µM) | 
9 | CCOC(=O)C1=C(O)CC(c2ccccc2)N(C(=O)Cn2cnc3ccccc32)C1c1ccccc1 (centres undefined) |  | inactive | inactive | inactive | inactive | 32 µg/mL (≈ 66.5 µM) |  | inactive | inactive |  | inactive | inactive |  | inactive | 64 µg/mL (≈ 133 µM) | 128 µg/mL (≈ 266 µM) |  |  | inactive | 16 µg/mL (≈ 33.2 µM) | Ratio [30]: 200; MIC90 [22]: 64 µg/mL (≈ 133 µM); MIC90 [23]: 128 µg/mL (≈ 266 µM); MIC90 [26]: 128 µg/mL (≈ 266 µM); Ratio [32]: 1.56
10 | COc1cc(OC)cc(C2CC(=O)C(C)C(c3cc(OC)cc(OC)c3)N2C(=O)Cn2cnc3ccccc32)c1 (centres undefined) | inactive | inactive | inactive | inactive | inactive |  | inactive | inactive | inactive | inactive | inactive | inactive | inactive | inactive |  |  |  |  | inactive |  | Activity [29]: inactive; Activity [8]: inactive
11 | Cc1ccc(C2CC(=O)C(C)C(c3ccc(C)cc3)N2C(=O)Cn2cnc3ccccc32)cc1 (centres undefined) | inactive | inactive |  | inactive | inactive |  | inactive | inactive | inactive | inactive | inactive | inactive | inactive | inactive | 64 µg/mL (≈ 142 µM) |  |  | 128 µg/mL (≈ 283 µM) | inactive |  | Activity [29]: inactive
12 | CO[C@H]1/C=C/O[C@@]2(C)Oc3c(C)c(O)c4c(O)c(c(/C=N/N5CCN(C)CC5)c(O)c4c3C2=O)NC(=O)/C(C)=C\C=C\[C@H](C)[C@H](O)[C@@H](C)[C@@H](O)[C@@H](C)[C@H](OC(C)=O)[C@@H]1C [RIFAMPIN] |  |  |  |  |  |  |  |  |  |  |  |  |  |  |  |  |  |  |  | 32 µg/mL (≈ 38.9 µM) | 
13 | Cc1ccc(C2C(C)C(=O)C(C)C(c3ccc(C)cc3)N2C(=O)Cn2cnc3ccccc32)cc1 (centres undefined) | inactive |  |  | inactive | inactive | 64 µg/mL (≈ 137 µM) | inactive | inactive | inactive |  |  |  | inactive | inactive | 32 µg/mL (≈ 68.7 µM) | 128 µg/mL (≈ 275 µM) | 64 µg/mL (≈ 137 µM) |  | inactive |  | MIC90 [24]: 128 µg/mL (≈ 275 µM); MIC90 [25]: 128 µg/mL (≈ 275 µM)
